In test [1] the test system is Escherichia coli. Kind of test: Antibacterial activity against Escherichia coli BL21 (DE3) assessed as zone of growth inhibition at 10 mmol incubated for overnight by disc diffusion method. The note with it: dose 10 mM; time 12 hrs. The format is functional. In outline: (§1)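 Overnight LB cultures (37 °C, 200 rpm), 150 µL spread on LB agar. 15 µL of compound (10 mM stock in DMSO) was applied to 6 mm filter paper disks, with DMSO as negative and CHIR-090 as positive control. Plates were incubated overnight at 37 °C and the diameter of the growth-inhibition zone was measured. At least three runs on separate days.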

The nature of test [2]: Inhibition of LpxC C63A mutant in Escherichia coli […] preincubated for 30 mins followed by incubation for 10 mins by spectrophotometric analysis.
Test [3] relates to Escherichia coli. Kind of test: Antibacterial activity against Escherichia coli BL21 (DE3) assessed as prevention of visible growth incubated for 20 hrs by two-fold serial microbroth dilution method. It counts as functional. In short, it runs like this:
(§2)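 Broth microdilution in LB with 5% DMSO. Overnight cultures (LB, 37 °C, 200 rpm) were diluted 1:100 and added to a twofold compound dilution series in DMSO, giving 5·10^6 cfu·mL⁻¹ and final compound 64 to 0.25 µg·mL⁻¹. Plates were incubated 20 h at 37 °C. MIC was taken as the lowest concentration with no visible growth. At least three runs on separate days.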
(In broth dilution the organism is exposed to a series of concentrations in liquid medium.)

For test [4], the system named is Escherichia coli. Kind of test: Antibacterial activity against Escherichia coli D22 incubated assessed as prevention of visible growth for 20 hrs by two-fold serial microbroth dilution method. It counts as functional. In outline:
as §2

The subject of test [5] is Escherichia coli. Kind of test: Antibacterial activity against Escherichia coli D22 assessed as zone of growth inhibition at 10 mmol incubated for overnight by disc diffusion method. It counts as functional. Conditions: dose 10 mM; time 12 hrs. In short, it runs like this: as §1
Background: Agar diffusion results depend on both activity and mobility in agar.

The record followed here is ChEMBL document CHEMBL4725237, “Synthesis and biological evaluation of triazolyl-substituted benzyloxyacetohydroxamic acids as LpxC inhibitors” (Bioorg Med Chem, 2020).

Converted amounts (≈) assume the structure as drawn. Bounds are passed on as bounds.

For `C[C@@H](O)[C@H](NC(=O)c1ccc(C#Cc2ccc(CN3CCOCC3)cc2)cc1)C(=O)NO`, the “inhibition zone (IZ)” value in test [1] was found to be 31.7 mm; in test [5], 37.5 mm. Moreover, the IC50 – broadly, the concentration at which inhibition is half-maximal – in test [2] was 0.076 µM. Moreover, the MIC (commonly the lowest concentration found to suppress growth) in test [3] came out at 0.25 µg/mL (≈ 0.571 µM); in test [4], 0.031 µg/mL (≈ 0.0709 µM).

With `O=C(CO[C@H](CO)c1ccc(C#Cc2ccccc2)cc1)NO`, the “inhibition zone (IZ)” value in test [1] is 9.5 mm; in test [5], 20.5 mm. Also, the IC50 in test [2] was 86.2 µM. Moreover, the MIC was found to be 64 µg/mL (≈ 206 µM) in test [3] and 1 µg/mL (≈ 3.21 µM) in test [4].

Consider `O=C(CO[C@@H](CO)c1ccc(C#Cc2ccccc2)cc1)NO`, for which the “inhibition zone (IZ)” value in test [1] was less than 6 mm; in test [5], 13 mm. Further, in test [2], the IC50 was more than 200 µM. Further, the values for the MIC in test [3] and in test [4] were more than 64 µg/mL and 32 µg/mL (≈ 103 µM), respectively.

Consider `O=C(CO[C@H](Cn1ccnn1)c1ccc(C#Cc2ccccc2)cc1)NO`, for which the “inhibition zone (IZ)” value in test [1] was less than 6 mm; in test [5], 21 mm. The IC50 in test [2] came to 36 µM. Besides, the figures for the MIC in test [3] and in test [4] were more than 64 µg/mL and 1 µg/mL (≈ 2.76 µM), respectively.

For the compound `O=C(CO[C@H](Cn1cc(-c2ccccc2)nn1)c1ccc(OCc2ccccc2)cc1)NO`, the figures for the “inhibition zone (IZ)” value in test [1] and in test [5] were less than 6 mm and 10 mm, respectively. Further, the half-inhibitory concentration (IC50) in test [2] is more than 200 µM. Also, the MIC in test [3] is more than 64 µg/mL; in test [4], 32 µg/mL (≈ 72 µM).

For `O=C(CO[C@@H](Cn1cc(-c2ccccc2)nn1)c1ccc(C#Cc2ccccc2)cc1)NO`, the “inhibition zone (IZ)” value in test [1] is less than 6 mm; in test [5] it was 8.7 mm. For the same compound, the IC50 in test [2] is more than 200 µM. Also, the values for the minimum inhibitory concentration (MIC) in test [3] and in test [4] were more than 64 µg/mL and 32 µg/mL (≈ 73 µM), respectively.

For the compound `O=C(CO[C@H](Cn1nncc1CO)c1ccc(C#Cc2ccccc2)cc1)NO`, the “inhibition zone (IZ)” value in test [1] worked out at 10.3 mm; in test [5], 29.5 mm. Moreover, the IC50 in test [2] was determined as 23.4 µM. The MIC in test [3] was more than 64 µg/mL; in test [4], 1 µg/mL (≈ 2.55 µM).

Regarding `O=C(CO[C@H](Cn1nncc1-c1ccccc1)c1ccc(C#Cc2ccccc2)cc1)NO`, the “inhibition zone (IZ)” value is reported as less than 6 mm in test [1] and 10.7 mm in test [5]. In test [2], the half-inhibitory concentration (IC50) is more than 20 µM. The MIC in test [3] is more than 64 µg/mL; in test [4], 8 µg/mL (≈ 18.2 µM).

In the case of `O=C(CO[C@@H](Cn1ccnn1)c1ccc(C#Cc2ccccc2)cc1)NO`, the “inhibition zone (IZ)” value in test [1] is listed as less than 6 mm; in test [5] it was 11 mm. Also, the IC50 in test [2] is more than 200 µM. Besides, the MIC was more than 64 µg/mL in test [3] and not below 32 µg/mL in test [4].

On to `O=C(CO[C@H](Cn1cc(-c2ccccc2)nn1)c1ccc(C#Cc2ccccc2)cc1)NO`, for which the “inhibition zone (IZ)” value is listed as less than 6 mm in test [1] and 12.3 mm in test [5]. Also, the IC50 in test [2] amounted to 10.4 µM. The MIC in test [3] was more than 64 µg/mL; in test [4], 0.25 µg/mL (≈ 0.57 µM).

In the case of `O=C(CO[C@H](Cn1ccnn1)c1ccc(OCc2ccccc2)cc1)NO`, the “inhibition zone (IZ)” value in test [1] was less than 6 mm; in test [5], 15 mm. Moreover, the IC50 in test [2] was more than 200 µM. Also, the MIC in test [3] and in test [4] was more than 64 µg/mL in each case.

For the compound `O=C(CO[C@H](Cn1cc(CO)nn1)c1ccc(C#Cc2ccccc2)cc1)NO`, the “inhibition zone (IZ)” value is less than 6 mm in test [1] and 20.7 mm in test [5]. Besides, the IC50 in test [2] was 8.5 µM. Moreover, the MIC in test [3] is more than 64 µg/mL; in test [4], 4 µg/mL (≈ 10.2 µM).
